{"source": "paper PMC2223364", "about": "(The Journal of General Physiology, 1999)", "key": {"[1]": {"test_system": "maxi-KCa channel (external TEA site)", "experiment": "Fast block by external TEA in absence and presence of internal DTX-I", "type": "biochemical, rat", "conditions": "460 nM DTX-I; P = 0.1", "how_it_was_run": "(§1)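 Single rat skeletal muscle maxi-KCa channels were taken from plasma membrane vesicles and fused into planar bilayers of 80% POPE/20% POPC. Recordings used symmetrical 50 mM KCl and 10 mM MOPS-KOH, pH 7.4. Internal CaCl2 was 200 μM, raised to 500 μM in some experiments to keep open probability >0.9. Holding was +30 mV at 20–23°C, with Ag/AgCl electrodes and agar-KCl bridges.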"}, "maxi-KCa channels": {"test_system": "maxi-KCa channels", "conditions": "cited from earlier work"}, "[2]": {"target": "rat muscle maxi-KCa channel, internal pore (Rattus norvegicus, UniProt Q62976)", "sequence (Q62976 whole entry)": "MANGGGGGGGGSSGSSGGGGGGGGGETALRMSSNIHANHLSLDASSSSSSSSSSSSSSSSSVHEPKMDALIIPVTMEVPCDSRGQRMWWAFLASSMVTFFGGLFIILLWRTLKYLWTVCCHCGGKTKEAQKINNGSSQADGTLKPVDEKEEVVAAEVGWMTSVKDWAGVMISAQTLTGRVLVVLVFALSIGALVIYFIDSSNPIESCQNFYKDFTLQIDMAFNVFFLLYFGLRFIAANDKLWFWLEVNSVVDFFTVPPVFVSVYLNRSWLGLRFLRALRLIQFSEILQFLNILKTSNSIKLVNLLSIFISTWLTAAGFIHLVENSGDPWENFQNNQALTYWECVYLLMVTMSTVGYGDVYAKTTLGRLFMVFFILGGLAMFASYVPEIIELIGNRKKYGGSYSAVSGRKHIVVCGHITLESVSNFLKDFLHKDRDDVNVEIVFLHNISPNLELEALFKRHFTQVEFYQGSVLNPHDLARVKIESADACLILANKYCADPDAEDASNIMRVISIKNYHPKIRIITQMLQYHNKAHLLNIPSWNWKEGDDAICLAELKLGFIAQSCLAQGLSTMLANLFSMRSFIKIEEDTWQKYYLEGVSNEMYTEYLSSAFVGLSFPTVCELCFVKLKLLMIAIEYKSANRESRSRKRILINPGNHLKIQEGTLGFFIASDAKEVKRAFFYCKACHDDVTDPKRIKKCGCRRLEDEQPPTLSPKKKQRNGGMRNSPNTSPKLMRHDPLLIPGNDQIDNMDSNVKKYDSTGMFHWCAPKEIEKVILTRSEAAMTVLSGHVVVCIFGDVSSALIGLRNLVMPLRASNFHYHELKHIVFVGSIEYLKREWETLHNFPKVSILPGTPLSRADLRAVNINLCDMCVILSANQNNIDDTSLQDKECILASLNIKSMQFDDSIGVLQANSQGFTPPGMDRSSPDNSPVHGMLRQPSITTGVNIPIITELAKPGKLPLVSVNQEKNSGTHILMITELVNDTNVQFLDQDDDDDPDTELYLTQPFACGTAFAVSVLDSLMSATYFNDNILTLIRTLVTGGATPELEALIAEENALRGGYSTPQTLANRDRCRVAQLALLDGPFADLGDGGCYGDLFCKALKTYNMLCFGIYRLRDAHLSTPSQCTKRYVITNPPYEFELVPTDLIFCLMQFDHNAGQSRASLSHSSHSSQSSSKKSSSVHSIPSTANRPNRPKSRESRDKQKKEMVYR", "experiment": "Single-channel block by ball peptide homologue", "type": "biochemical", "conditions": "for Kd: BP alone, +30 mV, 50 mM KCl, pH 7.4", "how_it_was_run": "as §1"}, "[3]": {"target": "rat muscle maxi-KCa channel, intracellular sites (Rattus norvegicus, UniProt Q62976)", "sequence (Q62976 whole entry)": "as above", "experiment": "Ligand interaction of BP and DTX-I on single maxi-KCa channels, planar bilayer", "type": "biochemical", "how_it_was_run": "as §1"}, "[4]": {"test_system": "cyclic nucleotide–gated channels", "conditions": "ref Kramer et al., 1994; cited from earlier work"}, "[5]": {"test_system": "rat muscle maxi-KCa channel (large conductance Ca^2+-activated K^+ channel), intracellular site", "experiment": "Ligand interaction of BPTI and DTX-I on single maxi-KCa channels, planar bilayer", "type": "biochemical", "how_it_was_run": "as §1"}, "[6]": {"test_system": "rat muscle maxi-KCa channel (large conductance Ca^2+-activated K^+ channel), intracellular site", "experiment": "Single-channel substate kinetics of one Kunitz inhibitor", "type": "biochemical", "how_it_was_run": "as §1"}, "[7]": {"test_system": "serine proteinases (chymotrypsin/trypsin family)", "conditions": "BPTI and related Kunitz molecules; ref Dufton, 1985; Capasso et al., 1997; cited from earlier work"}, "[8]": {"test_system": "maxi-KCa channel (external ChTX site)", "experiment": "Slow block by external charybdotoxin in absence and presence of internal DTX-I", "type": "biochemical, rat"}, "[9]": {"conditions": "read-out: Kd (studied alone), abstract, one-site binding kinetics, unoccupied channel"}}, "note": "Several values for one entry are separate records, joined by “and”; a condition that tells them apart may be missing. Equal values may be shown once. Read-outs that look alike come from different tables or passages of the source. Ends that are not written are not given here."}
{"compound": "CC[N+](CC)(CC)CC", "note": "[TEA, tetraethylammonium]", "values": [{"measurement": "binding interaction of external TEA with internal DTX-I", "setting": "[1]", "result": "no detectable binding interaction"}, {"measurement": "effect of BPTI or DTX-I on blocking affinity of internal blocker", "setting": "maxi-KCa channels; Ba^2+ with BPTI, internal TEA with DTX-I, ref Lucchesi and Moczydlowski, 1991", "result": "not significantly affected"}, {"measurement": "inhibition of ball peptide block by TEA", "setting": "maxi-KCa channels; ref Toro et al., 1992", "result": "inhibits ball peptide block of the maxi-KCa channel in a strictly competitive fashion"}, {"measurement": "effect of internal TEA on BP association", "setting": "[2]; data not shown", "result": "decreases the association rate of BP homologue in a competitive fashion"}]}
{"compound": "MAAVAVLYVLGKKRQHRKKQ [BP]", "values": [{"measurement": "Kd", "setting": "[3]", "result": 57, "unit": "nM"}, {"measurement": "kon", "setting": "[3]; pH 7.4, read-out: association rate constant b2 (BP to SDTX)", "result": "1.85e+06", "unit": "M⁻¹ s⁻¹"}, {"measurement": "koff", "setting": "[3]; read-out: dissociation rate constant b−2 (BP from BBP/DTX)", "result": 0.105, "unit": "s⁻¹"}, {"measurement": "Kd", "setting": "[2]; equilibrium dissociation constant B1 = b−1/b1 (BP from BBP), unoccupied channel, kinetic ratio", "result": 7.16, "unit": "nM"}, {"measurement": "Kd", "setting": "[2]; equilibrium dissociation constant B1 from PU vs [BP] (Eq. 15), 4.5–6.5 h data pooled from three to seven single channels", "result": 8.85, "unit": "nM"}, {"measurement": "kon", "setting": "[2]; pH 7.4, read-out: bimolecular association rate constant b1 (BP to U)", "result": "8.17e+07", "unit": "M⁻¹ s⁻¹"}, {"measurement": "koff", "setting": "[2]; pH 7.4, read-out: dissociation rate constant b−1 (BP from BBP)", "result": 0.585, "unit": "s⁻¹"}]}
{"compound": "Shaker ball peptide: 20-residue NH2 terminus of the Shaker K^+ channel of Drosophila that mediates rapid inactivation (MAAVAVLYVLGKKRQHRKKQ)", "values": [{"measurement": "block of cyclic nucleotide–gated channels", "setting": "[4]", "result": "blocks other types of ion channels"}, {"measurement": "block of maxi-KCa channels", "setting": "maxi-KCa channels; ref Foster et al., 1992, Toro et al.", "result": "known to block maxi-KCa channels by a pore-occlusion mechanism"}]}
{"compound": "bovine pancreatic trypsin inhibitor [BPTI]", "values": [{"measurement": "relief of the DTX substate", "setting": "[5]; 8 μM BPTI, 460 nM DTX-I", "result": "~30", "unit": "%"}, {"measurement": "slope of τBURST vs [BPTI]", "setting": "[5]; BPTI titration at 460 nM DTX-I, measured", "result": 3.25, "unit": "s/µM"}, {"measurement": "KApp for relief of normalized DTX-substate probability, best fit to Eq. 10", "setting": "[5]; BPTI titration, 460 nM DTX-I", "result": "17.8 µM and 17.8 ± 1.7 µM"}, {"measurement": "decrease of BPTI affinity when DTX-I is bound (K2/K1)", "setting": "[5]; DTX-occupied vs unoccupied channel", "result": "11.7 fold and 11.7 ± 2.1 fold and ~11 fold"}, {"measurement": "increase in mean τS-DTX", "setting": "[5]; over 0–8 μM BPTI at 460 nM DTX-I", "result": 47, "unit": "%"}, {"measurement": "Kd", "setting": "[5]; read-out: Kd of BPTI when DTX-I is bound, abstract, DTX-occupied channel", "result": 17500, "unit": "nM"}, {"measurement": "probability of the channel residing in the fully open conductance state", "setting": "[6]; 8 μM internal BPTI (1.0 at 0 μM), +30 mV", "result": "~0.15"}, {"measurement": "mean lifetime of BPTI-induced substate (τS)", "setting": "[6]; BPTI alone, internal, 1-8 μM, +30 mV, symmetrical 50 mM KCl, 10 mM MOPS-KOH pH 7.4, 200 μM internal Ca2+, 20–23°C, mean of four τS means, single-exponential", "result": "~0.41 s and 0.411 ± 0.022 s"}, {"measurement": "apparent association rate constant 4k1", "setting": "[6]; BPTI alone, internal, fit of τU to Eq. 2, +30 mV, 50 mM KCl, pH 7.4", "result": "1.63 ± 0.07 × 10^6 s^−1M^−1"}, {"measurement": "dissociation rate constant k−1", "setting": "[6]; BPTI alone, internal, from τS (Eq. 1), ±SEM, +30 mV, 50 mM KCl, pH 7.4", "result": "2.43 ± 0.13", "unit": "s⁻¹"}, {"measurement": "equilibrium dissociation constant K1 (kinetic ratio k−1/4k1)", "setting": "[6]; BPTI, unoccupied channel, +30 mV, 50 mM KCl, pH 7.4", "result": "1.49 ± 0.10 µM and 1.49 µM"}, {"measurement": "Hill coefficient n", "setting": "[6]; fit of PU vs [BPTI]", "result": 1.0}, {"measurement": "substate current level", "setting": "[6]; ligand alone, internal, +30 mV", "result": "~27 % of unitary current"}, {"measurement": "Kd", "setting": "[6]; [9]", "result": 1490, "unit": "nM"}, {"measurement": "binding kinetics when studied alone", "setting": "[6]; words", "result": "one-site binding kinetics"}, {"measurement": "inhibition of chymotrypsin/trypsin family serine proteinases", "setting": "[7]", "result": "potent inhibitors"}]}
{"compound": "charybdotoxin [ChTX]", "values": [{"measurement": "binding interaction of external ChTX with internal DTX-I", "setting": "[8]; 460 nM internal DTX-I", "result": "no detectable binding interaction"}, {"measurement": "koff of ChTX, presence of DTX-I", "setting": "[8]; 460 nM internal DTX-I, +30 mV", "result": "0.0350 ± 0.0003", "unit": "s⁻¹"}, {"measurement": "kon of ChTX, presence of DTX-I", "setting": "[8]; 460 nM internal DTX-I, +30 mV", "result": "2.89 ± 0.51 × 10^7 s^−1M^−1"}, {"measurement": "koff of ChTX, absence of DTX-I", "setting": "[8]; external ChTX (10 nM), +30 mV", "result": "0.0369 ± 0.0004", "unit": "s⁻¹"}, {"measurement": "kon of ChTX, absence of DTX-I", "setting": "[8]; external ChTX (10 nM), +30 mV", "result": "2.77 ± 0.42 × 10^7 s^−1M^−1"}, {"measurement": "Kd", "setting": "[8]; read-out: Kd of ChTX (koff/kon), absence of DTX-I, external ChTX (10 nM), +30 mV", "result": "1.33 ± 0.2", "unit": "nM"}]}
{"compound": "dendrotoxin I (QPLRKLCILHRNPGRCYQKIPAFYYNQKKKQCEGFTWSGCGGNSNRFKTIEECRRTCIRK; ends and bridges not checked; cysteine pairing not given here; UniProt P00979 1-60, looked up) [DTX-I]", "values": [{"measurement": "Kd", "setting": "[5]; read-out: equilibrium dissociation constant J2, DTX-I binding to BPTI-occupied channel, from slope of τBURST vs [BPTI], Eq. 7, 460 nM DTX-I, +30 mV, 50 mM KCl, pH 7.4", "result": 178, "unit": "nM"}, {"measurement": "Kd", "setting": "[6]; [9]", "result": 16.5, "unit": "nM"}, {"measurement": "Kd", "setting": "[6]; read-out: equilibrium dissociation constant J1 = j−1/4j1 (DTX-I from SDTX), DTX-I, unoccupied channel, +30 mV, 50 mM KCl, pH 7.4", "result": 16.5, "unit": "nM"}, {"measurement": "Kd", "setting": "[3]; read-out: equilibrium dissociation constant J3 (DTX-I from BBP/DTX), DTX-I binding to BP-blocked state, from τBP, Eq. 19, +30 mV, 50 mM KCl, pH 7.4", "result": 139, "unit": "nM"}]}
